In assay [1] the test system is RS4-11. In words: Induction of apoptosis in human RS4:11 cells assessed as PARP cleavage at 10 uM after 24 hrs by Western blot analysis. The class given is functional, cell-based.
The target in assay [2] is T1, Protein cereblon/Bromodomain-containing protein 3/Cullin-4A (Homo sapiens) (UniProt Q15059+Q96SW2+Q13619). Put plainly: Protac activity at cereblon/cullin 4A/BRD3 in human RS4:11 cells assessed as BRD3 degradation at 1 to 10 uM after 3 to 24 hrs by Western blot analysis. In kind it is cell-based. A digest of the protocol:
(§1)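 Cells are used within two months of thawing. […] 1.5–2×10^6 cells/well are treated for 3 h or 24 h, then lysed in RIPA with protease inhibitors. 20 µg lysate is blotted to PVDF and probed with rabbit polyclonal anti-BRD2 or anti-BRD3. GAPDH is the loading control, detected by ECL.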

Assay [3] has as its target T1, Protein cereblon/Bromodomain-containing protein 3/Cullin-4A (Homo sapiens). In words: Protac activity at cereblon/cullin 4A/BRD3 in human MV4-11 cells assessed as BRD3 degradation at 1 to 10 uM after 3 to 24 hrs by Western blot analysis. In kind it is cell-based. A digest of the protocol:
as §1
In general terms: A western blot detects proteins with antibodies after separation by electrophoresis.

The test system of assay [4] is RS4-11. In words: Growth inhibition of human RS4:11 cells after 96 hrs by CCK8 assay. Particulars: RS4-11, 96 h. The class given is functional, cell-based.
A further assay has as its system MV4-11. In words: Growth inhibition of human MV4-11 cells after 96 hrs by CCK8 assay. In kind it is functional, cell-based. To be noted: MV4-11, 96 h. On the technique in general: Tetrazolium dyes change colour on reduction, which living cells bring about.
In the next assay the test system is MOLM-13. In words: Growth inhibition of human MOLM13 cells after 96 hrs by CCK8 assay. In kind it is functional, cell-based. To be noted: MOLM-13, 96 h.
For assay [5], the target named is T2, Protein cereblon/Bromodomain-containing protein 2/Cullin-4A (Homo sapiens) (UniProt P25440+Q96SW2+Q13619). In words: Protac activity at cereblon/cullin 4A/BRD2 in human RS4:11 cells assessed as BRD2 degradation at 0.1 nM after 3 hrs by Western blot analysis. In kind it is cell-based.
T2 sequence (P25440 whole entry, looked up): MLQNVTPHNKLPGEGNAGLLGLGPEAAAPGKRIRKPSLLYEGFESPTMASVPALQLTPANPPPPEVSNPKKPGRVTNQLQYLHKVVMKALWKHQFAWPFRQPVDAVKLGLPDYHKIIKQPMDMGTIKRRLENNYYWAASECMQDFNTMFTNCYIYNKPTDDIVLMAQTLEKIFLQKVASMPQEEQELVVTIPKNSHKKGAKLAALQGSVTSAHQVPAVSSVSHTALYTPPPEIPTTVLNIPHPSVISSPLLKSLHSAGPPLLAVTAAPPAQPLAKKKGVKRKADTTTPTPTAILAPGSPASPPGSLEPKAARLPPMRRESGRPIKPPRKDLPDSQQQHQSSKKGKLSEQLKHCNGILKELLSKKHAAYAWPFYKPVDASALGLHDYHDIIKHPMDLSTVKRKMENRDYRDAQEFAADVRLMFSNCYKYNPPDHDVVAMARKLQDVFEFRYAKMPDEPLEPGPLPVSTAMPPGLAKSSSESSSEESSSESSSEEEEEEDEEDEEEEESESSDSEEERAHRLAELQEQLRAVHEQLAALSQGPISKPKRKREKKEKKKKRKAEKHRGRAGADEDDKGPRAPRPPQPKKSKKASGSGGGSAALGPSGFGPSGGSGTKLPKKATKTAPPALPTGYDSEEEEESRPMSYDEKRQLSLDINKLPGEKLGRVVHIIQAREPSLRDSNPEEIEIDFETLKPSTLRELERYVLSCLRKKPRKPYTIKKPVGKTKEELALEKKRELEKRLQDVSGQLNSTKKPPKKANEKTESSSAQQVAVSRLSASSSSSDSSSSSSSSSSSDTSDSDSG
T2 sequence (Q13619 whole entry, looked up): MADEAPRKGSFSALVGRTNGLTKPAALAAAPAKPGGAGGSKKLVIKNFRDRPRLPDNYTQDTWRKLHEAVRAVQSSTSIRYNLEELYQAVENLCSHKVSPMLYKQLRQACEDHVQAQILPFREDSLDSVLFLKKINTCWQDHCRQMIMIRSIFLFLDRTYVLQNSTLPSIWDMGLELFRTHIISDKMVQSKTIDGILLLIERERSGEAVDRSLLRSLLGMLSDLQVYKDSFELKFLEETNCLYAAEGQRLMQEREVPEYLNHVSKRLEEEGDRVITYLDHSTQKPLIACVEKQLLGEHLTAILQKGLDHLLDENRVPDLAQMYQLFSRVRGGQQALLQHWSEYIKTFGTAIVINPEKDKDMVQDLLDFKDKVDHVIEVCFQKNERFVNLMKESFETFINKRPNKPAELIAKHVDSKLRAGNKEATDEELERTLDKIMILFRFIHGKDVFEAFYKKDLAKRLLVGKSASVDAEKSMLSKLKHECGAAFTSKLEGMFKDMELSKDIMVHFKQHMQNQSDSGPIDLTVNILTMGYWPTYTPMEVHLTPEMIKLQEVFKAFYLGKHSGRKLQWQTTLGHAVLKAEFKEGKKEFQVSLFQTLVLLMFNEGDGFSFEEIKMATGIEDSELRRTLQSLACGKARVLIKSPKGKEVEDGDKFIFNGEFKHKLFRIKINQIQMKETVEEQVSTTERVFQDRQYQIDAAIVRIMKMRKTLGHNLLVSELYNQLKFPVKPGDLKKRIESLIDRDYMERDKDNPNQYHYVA
T2 sequence (Q96SW2 whole entry, looked up): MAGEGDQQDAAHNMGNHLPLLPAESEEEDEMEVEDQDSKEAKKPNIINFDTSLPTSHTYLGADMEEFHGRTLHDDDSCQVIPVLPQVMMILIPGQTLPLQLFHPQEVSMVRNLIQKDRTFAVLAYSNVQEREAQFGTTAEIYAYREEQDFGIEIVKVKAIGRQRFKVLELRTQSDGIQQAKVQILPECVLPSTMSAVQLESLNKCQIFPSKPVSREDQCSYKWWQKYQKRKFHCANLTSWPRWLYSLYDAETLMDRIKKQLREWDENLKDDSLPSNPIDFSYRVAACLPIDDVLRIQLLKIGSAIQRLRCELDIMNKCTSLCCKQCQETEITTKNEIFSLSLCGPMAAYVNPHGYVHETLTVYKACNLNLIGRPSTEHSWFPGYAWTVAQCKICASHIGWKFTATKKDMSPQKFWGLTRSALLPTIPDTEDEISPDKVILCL
Assay [6] addresses T1, Protein cereblon/Bromodomain-containing protein 3/Cullin-4A (Homo sapiens). In words: Protac activity at cereblon/cullin 4A/BRD3 in human RS4:11 cells in assessed as BRD3 degradation at 0.1 nM after 3 hrs by Western blot analysis. In kind it is cell-based.
Assay [7] deals with T3, Protein cereblon/Bromodomain-containing protein 4/Cullin-4A (Homo sapiens) (UniProt O60885+Q96SW2+Q13619). In words: Protac activity at cereblon/cullin 4A/BRD4 in human RS4:11 cells assessed as BRD4 degradation at 0.1 nM after 3 hrs by Western blot analysis. In kind it is cell-based.
The test system of assay [8] is RS4-11. Put plainly: Induction of apoptosis in human RS4:11 cells assessed as PARP cleavage at 0.1 to 10 nM after 24 hrs by Western blot analysis. The class given is functional, cell-based. A digest of the protocol:
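Cells (1.5–2×10^6/well) were treated for 24 h, washed in cold PBS and lysed in RIPA with protease inhibitors. 20 µg lysate was run on 4–20% or 4–12% gels and transferred to PVDF. Blots were probed for cleaved PARP and cleaved caspase 3, with GAPDH as loading control. Detection by ECL.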

The target of assay [9] is T2, Protein cereblon/Bromodomain-containing protein 2/Cullin-4A (Homo sapiens). Put plainly: Protac activity at cereblon/cullin 4A/BRD2 in human RS4:11 cells assessed as BRD2 degradation by Western blot analysis. The class given is cell-based.
For assay [10], the target named is T1, Protein cereblon/Bromodomain-containing protein 3/Cullin-4A (Homo sapiens). In words: Protac activity at cereblon/cullin 4A/BRD3 in human RS4:11 cells in assessed as BRD3 degradation by Western blot analysis. The class given is cell-based.
Assay [11] has as its target T3, Protein cereblon/Bromodomain-containing protein 4/Cullin-4A (Homo sapiens). In words: Protac activity at cereblon/cullin 4A/BRD4 in human RS4:11 cells assessed as BRD4 degradation by Western blot analysis. The class given is cell-based.
For assay [12], the target named is Bromodomain-containing protein 4 (Homo sapiens, UniProt O60885).
Assay [13] addresses Protein cereblon/Bromodomain-containing protein 4/Bromodomain-containing protein 3/Bromodomain-containing protein 2 (Homo sapiens) (UniProt P25440+O60885+Q15059+Q96SW2). Put plainly: Protac activity at cereblon/cullin 4A/BET in human RS4:11 cells assessed as reduction in c-myc protein levels at 0.1 nM after 3 hrs by Western blot analysis. The class given is cell-based.
Assay [14] has as its target T2, Protein cereblon/Bromodomain-containing protein 2/Cullin-4A (Homo sapiens). Put plainly: Protac activity at cereblon/cullin 4A/BRD2 in human RS4:11 cells assessed as induction of BRD2 degradation at 0.1 to 1 uM after 3 to 24 hrs by Western blot analysis. The class given is cell-based.
Assay [15] has as its target T1, Protein cereblon/Bromodomain-containing protein 3/Cullin-4A (Homo sapiens). Put plainly: Protac activity at cereblon/cullin 4A/BRD3 in human RS4:11 cells in assessed as BRD3 degradation at 0.1 to 1 uM after 3 to 24 hrs by Western blot analysis. The class given is cell-based.
The target in assay [16] is T3, Protein cereblon/Bromodomain-containing protein 4/Cullin-4A (Homo sapiens). In words: Protac activity at cereblon/cullin 4A/BRD4 in human RS4:11 cells assessed as BRD4 degradation at 0.1 to 1 uM after 3 to 24 hrs by Western blot analysis. In kind it is cell-based.

Activity calls are given as the source filed them. No cut-off for these calls is given here.

T1 sequence (Q13619 whole entry, looked up): as the sequence (Q13619 whole entry, looked up) above
T1 sequence (Q15059 whole entry, looked up): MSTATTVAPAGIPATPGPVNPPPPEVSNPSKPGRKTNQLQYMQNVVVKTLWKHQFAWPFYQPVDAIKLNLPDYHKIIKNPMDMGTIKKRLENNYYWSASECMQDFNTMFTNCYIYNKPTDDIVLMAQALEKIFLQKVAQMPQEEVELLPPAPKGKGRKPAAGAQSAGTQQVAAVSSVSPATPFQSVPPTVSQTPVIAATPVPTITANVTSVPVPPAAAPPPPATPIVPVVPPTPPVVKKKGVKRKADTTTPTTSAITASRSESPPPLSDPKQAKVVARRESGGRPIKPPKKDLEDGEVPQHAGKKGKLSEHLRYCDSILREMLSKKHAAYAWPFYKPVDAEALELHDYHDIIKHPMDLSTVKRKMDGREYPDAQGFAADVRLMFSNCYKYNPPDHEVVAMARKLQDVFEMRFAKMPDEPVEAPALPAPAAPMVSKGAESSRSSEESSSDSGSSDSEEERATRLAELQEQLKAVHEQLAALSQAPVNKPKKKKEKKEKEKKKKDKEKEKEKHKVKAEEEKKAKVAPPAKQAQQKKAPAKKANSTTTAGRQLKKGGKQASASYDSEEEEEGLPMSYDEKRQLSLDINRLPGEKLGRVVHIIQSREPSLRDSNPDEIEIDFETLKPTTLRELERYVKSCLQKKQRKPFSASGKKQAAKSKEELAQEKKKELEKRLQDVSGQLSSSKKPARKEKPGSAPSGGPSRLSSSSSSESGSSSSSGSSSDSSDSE
T1 sequence (Q96SW2 whole entry, looked up): as the sequence (Q96SW2 whole entry, looked up) above
Chain of Protein cereblon/Bromodomain-containing protein 4/Bromodomain-containing protein 3/Bromodomain-containing protein 2 (Homo sapiens) (P25440 whole entry, looked up, other chains not shown): as the sequence (P25440 whole entry, looked up) above
Chain of Protein cereblon/Bromodomain-containing protein 4/Bromodomain-containing protein 3/Bromodomain-containing protein 2 (Homo sapiens) (Q15059 whole entry, looked up, other chains not shown): as the sequence (Q15059 whole entry, looked up) above
Chain of Protein cereblon/Bromodomain-containing protein 4/Bromodomain-containing protein 3/Bromodomain-containing protein 2 (Homo sapiens) (Q96SW2 whole entry, looked up, other chains not shown): as the sequence (Q96SW2 whole entry, looked up) above

Consider `Cc1nnc2n1-c1sc(C#Cc3cnn(C)c3)c(Cc3ccccc3)c1COC2`, for which the outcome (with RS4-11 [1]; in assay [2]) was Active. Also, the result in assay [3] was inactive.

With `Cc1nnc2n1Cc1sc(C#Cc3cnn(CCCC#Cc4cccc5c4C(=O)N(C4CCC(=O)NC4=O)C5=O)c3)c(Cc3ccccc3)c1OC2` (centres undefined), the results for the IC50 in the assay with RS4-11 [4], in the assay with MV4-11 and in the assay with MOLM-13 were 0.39 nM, 0.72 nM and 1.6 nM, respectively.

As for `Cc1nnc2n1Cc1sc(C#Cc3cnn(CCCNc4cccc5c4C(=O)N(C4CCC(=O)NC4=O)C5=O)c3)c(Cc3ccccc3)c1OC2` (centres undefined), the IC50 (as a rule, the concentration that inhibits the measured activity by half) in the assay on RS4-11 [4] was determined as 0.038 nM; in the assay with MV4-11, 0.138 nM; in the assay with MOLM-13, 0.56 nM. Also, the outcome (in [5]; in [6]; in assay [7]; in the assay with RS4-11 [8]) was Active.

Consider `Cc1nnc2n1Cc1sc(C#Cc3cnn(CCCC#Cc4cccc5c4CN(C4CCC(=O)N(C)C4=O)C5=O)c3)c(Cc3ccccc3)c1OC2` (centres undefined), for which the IC50 in the assay with RS4-11 [4] is 43.7 nM; in the assay on MV4-11, 25.8 nM; in the assay on MOLM-13, 183 nM.

Take `Cc1nnc2n1Cc1sc(C#Cc3cnn(CCCCNc4cccc5c4CN(C4CCC(=O)NC4=O)C5=O)c3)c(Cc3ccccc3)c1OC2` (centres undefined): the results for the half-maximal inhibitory concentration (IC50) with RS4-11 [4] and in the assay on MOLM-13 were 0.0012 nM and 0.18 nM, respectively.

Take `Cc1nnc2n1Cc1sc(C#Cc3cnn(CCCCCc4cccc5c4CN(C4CCC(=O)NC4=O)C5=O)c3)c(Cc3ccccc3)c1OC2` (centres undefined): the IC50 came out at 0.081 nM in the assay on RS4-11 [4], 0.14 nM with MV4-11 and 0.53 nM with MOLM-13.

As for `Cc1nnc2n1Cc1sc(C#Cc3cnn(COc4cccc5c4C(=O)N(C4CCC(=O)NC4=O)C5=O)c3)c(Cc3ccccc3)c1OC2` (centres undefined), the IC50 was 20.8 nM with RS4-11 [4], 19.7 nM in the assay with MV4-11 and 311 nM in the assay on MOLM-13. The Activity entry in [9], in assay [10] and in assay [11] was “Dose-dependent effect” each time.

Take `Cc1sc2c(c1C)COCc1nnc(C)n1-2`: in assay [12], the IC50 turned out to be 4400 nM and affinity was put at a Ki of 1500 nM.

For the molecule `Cc1nnc2n1Cc1sc(C#Cc3cnn(CCCNc4cccc5c4CN(C4CCC(=O)NC4=O)C5=O)c3)c(Cc3ccccc3)c1OC2` (centres undefined), the IC50 was determined as 0.025 nM in the assay with RS4-11 [4], 0.035 nM in the assay on MV4-11 and 0.51 nM with MOLM-13.

As to `Cc1nnc2n1Cc1sc(C#Cc3cnn(CCCCNc4cccc5c4C(=O)N(C4CCC(=O)NC4=O)C5=O)c3)c(Cc3ccccc3)c1OC2` (centres undefined), the IC50 with RS4-11 [4] worked out at 0.02 nM; in the assay on MV4-11, 0.0654 nM; with MOLM-13, 0.19 nM. Moreover, the result (in assay [5]; in [6]; in assay [7]; in assay [13]; in the assay with RS4-11 [8]) was Active.

In the case of `Cc1nnc2n1Cc1sc(C#Cc3cnn(CCCCCNc4cccc5c4C(=O)N(C4CCC(=O)NC4=O)C5=O)c3)c(Cc3ccccc3)c1OC2` (centres undefined), the 50% inhibitory concentration (IC50) with RS4-11 [4] was determined as 0.02 nM; in the assay on MV4-11 it was 0.092 nM; in the assay on MOLM-13 it was 0.19 nM. The result (in assay [5]; in [6]; in assay [7]; in [13]; in the assay with RS4-11 [8]) was Active.

As for `Cc1nnc2n1Cc1sc(C#Cc3cnn(CCNc4cccc5c4C(=O)N(C4CCC(=O)NC4=O)C5=O)c3)c(Cc3ccccc3)c1OC2` (centres undefined), the IC50 in the assay on RS4-11 [4] stood at 0.379 nM; with MV4-11 it was 0.47 nM; in the assay with MOLM-13, 2.23 nM. Besides, in the assay on RS4-11 [8], the result was Active.

As to `Cc1nnc2n1-c1scc(Cc3ccccc3)c1COC2`, in assay [12], half-maximal inhibition (IC50) required 2300 nM; the Ki (commonly the dissociation constant of the complex between target and ligand, obtained from inhibition or displacement) was 820 nM.

For `Cc1nnc2n1-c1sc(C3CCOCC3)c(Cc3ccccc3)c1COC2`, in assay [12], inhibition was half-maximal at 8100 nM (IC50) and the Ki amounted to 2800 nM.

In assay [12], `Cc1nnc2n1-c1sc(C#N)c(Cc3ccccc3)c1COC2` displayed an IC50 of 720 nM and a Ki of 250 nM.

Turning to `Cc1nnc2n1Cc1sc(C#Cc3cnn(-c4cccc5c4C(=O)N(C4CCC(=O)NC4=O)C5=O)c3)c(Cc3ccccc3)c1OC2` (centres undefined), the IC50 in the assay with RS4-11 [4], with MV4-11 and in the assay with MOLM-13 was over 1000 nM each time. Besides, the result in assay [14], in [15] and in [16] was inactive.

For the origin of these results see ChEMBL document CHEMBL4382197, “Discovery of QCA570 as an Exceptionally Potent and Efficacious Proteolysis Targeting Chimera (PROTAC) Degrader of the Bromodomain and Extra-Terminal (BET) Proteins Capable of Inducing Complete and Durable Tumor Regression” (J Med Chem, 2018).
